Source: ChEMBL document CHEMBL4834454 (Bioorg Med Chem, 2021)

How the values were obtained:
Cannabinoid receptor 2 [1] = biological target: T1, Cannabinoid receptor 2 (Homo sapiens, UniProt P34972); assay: Antagonist activity at human CB2 receptor expressed in CHO-RD-HGA16 cells overexpressing Galpha16 assessed as inhibition of CP55940-stimulated calcium mobilization at 10 uM preincubated for 15 mins followed by agonist addition and measured every 1 sec for 90 secs by Calcium-3 dye based FLIPR assay; type: functional, cell-based; conditions: time 990.0 sec
T1 sequence (P34972 whole entry): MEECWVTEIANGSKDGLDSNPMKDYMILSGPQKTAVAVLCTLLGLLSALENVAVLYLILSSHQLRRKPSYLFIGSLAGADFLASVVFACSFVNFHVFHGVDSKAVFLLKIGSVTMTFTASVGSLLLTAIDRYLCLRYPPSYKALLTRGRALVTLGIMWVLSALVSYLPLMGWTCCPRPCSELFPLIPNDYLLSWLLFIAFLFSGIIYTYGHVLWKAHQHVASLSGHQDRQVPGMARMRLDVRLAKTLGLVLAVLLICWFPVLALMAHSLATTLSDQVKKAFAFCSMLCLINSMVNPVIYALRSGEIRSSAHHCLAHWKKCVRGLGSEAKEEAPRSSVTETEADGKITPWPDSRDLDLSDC

Cannabinoid receptor 1 [2] = biological target: T2, Cannabinoid receptor 1 (Homo sapiens, UniProt P21554); assay: Agonist activity at human CB1 receptor expressed in CHO-RD-HGA16 cells overexpressing Galpha16 assessed as stimulation of calcium mobilization measured every 1 sec for 90 secs by Calcium-3 dye based FLIPR assay relative to Emax of CP55940; type: functional, cell-based; conditions: time 90.0 sec
T2 sequence (P21554 whole entry): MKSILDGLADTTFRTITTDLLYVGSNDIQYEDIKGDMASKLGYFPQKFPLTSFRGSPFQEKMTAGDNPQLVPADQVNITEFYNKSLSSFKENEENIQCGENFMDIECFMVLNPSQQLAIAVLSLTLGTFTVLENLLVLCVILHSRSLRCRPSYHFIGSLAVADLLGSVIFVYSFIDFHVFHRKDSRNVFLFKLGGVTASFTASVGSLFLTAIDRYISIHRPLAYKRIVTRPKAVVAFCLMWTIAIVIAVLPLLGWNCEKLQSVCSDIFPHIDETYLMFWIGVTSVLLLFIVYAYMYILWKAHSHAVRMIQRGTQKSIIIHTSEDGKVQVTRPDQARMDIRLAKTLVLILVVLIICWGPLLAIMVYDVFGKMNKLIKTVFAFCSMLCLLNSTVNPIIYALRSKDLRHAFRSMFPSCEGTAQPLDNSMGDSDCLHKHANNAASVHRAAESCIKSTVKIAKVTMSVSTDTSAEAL
Outline: (§1)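 Agonist screen. […] They were pretreated with vehicle (BSA/DMSO/EtOH buffer) for 15 min, and a single concentration of test compound was added at 10 s. Fluorescence (485/525 nm) was read for 90 s. RFU is expressed as % of CP55,940 Emax RFU. Line 1 uses hCB1 cells; line 2 uses hCB2 cells.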

Cannabinoid receptor 2 [3] = biological target: T1, Cannabinoid receptor 2; assay: Antagonist activity at human CB2 receptor expressed in CHO-RD-HGA16 cells overexpressing Galpha16 assessed as inhibition of CP55940-stimulated calcium mobilization preincubated for 15 mins followed by agonist addition and measured every 1 sec for 90 secs by Calcium-3 dye based FLIPR assay; type: functional, cell-based
Cannabinoid receptor 2 [4] = biological target: T1, Cannabinoid receptor 2; assay: Agonist activity at human CB2 receptor expressed in CHO-RD-HGA16 cells overexpressing Galpha16 assessed as stimulation of calcium mobilization measured every 1 sec for 90 secs by Calcium-3 dye based FLIPR assay relative to Emax of CP55940; type: functional, cell-based; conditions: time 90.0 sec; outline: as §1
Cannabinoid receptor 1 [5] = biological target: T2, Cannabinoid receptor 1; assay: Allosteric antagonist activity at human CB1 receptor expressed in CHO-RD-HGA16 cells overexpressing Galpha16 assessed as inhibition of CP55940-stimulated calcium mobilization preincubated for 15 mins followed by agonist addition and measured every 1 sec for 90 secs by Calcium-3 dye based FLIPR assay; type: functional, cell-based
Cannabinoid receptor 1 [6] = biological target: T2, Cannabinoid receptor 1; assay: Allosteric antagonist activity at N-terminal 3HA-tagged human CB1 receptor expressed in HEK293 cells assessed as reduction in CP55940-stimulated inhibition of forskolin-induced cAMP accumulation measured for 20 mins by BRET assay; type: functional, cell-based
Cannabinoid receptor 1 [7] = biological target: T2, Cannabinoid receptor 1; assay: biochemical

## O=C(NCCc1ccncc1)Nc1ccc(Cl)cc1
Cannabinoid receptor 2 [1]
  inhibition: < 50%
Cannabinoid receptor 1 [2]
  Activity: < 30%
Cannabinoid receptor 2 [3]
  IC50: > 10 µM
Cannabinoid receptor 2 [4]
  Activity: < 10%

## O=C(Nc1ccc(Cl)cc1)NC1(Cc2ccccc2)CC1
Cannabinoid receptor 2 [1]
  inhibition: < 50%
Cannabinoid receptor 1 [2]
  Activity: < 30%
Cannabinoid receptor 2 [3]
  IC50: > 10 µM
Cannabinoid receptor 2 [4]
  Activity: < 10%

## O=C(NCCc1ccccc1)Nc1ccc(Cl)cc1
Cannabinoid receptor 1 [5]
  IC50: 0.2 µM
Cannabinoid receptor 2 [1]
  inhibition: < 50%
Cannabinoid receptor 2 [3]
  IC50: > 10 µM
Cannabinoid receptor 1 [6]
  IC50: 3.16 µM
Cannabinoid receptor 2 [4]
  Activity: < 10%
Cannabinoid receptor 1 [7]
  IC50: 6.31 µM

## O=C(NCCN1CCCCC1)Nc1ccc(Cl)cc1
Cannabinoid receptor 2 [1]
  inhibition: < 50%
Cannabinoid receptor 1 [2]
  Activity: < 30%
Cannabinoid receptor 2 [3]
  IC50: > 10 µM
Cannabinoid receptor 2 [4]
  Activity: < 10%

## CN(C)c1ccc(CCNC(=O)Nc2ccc(Cl)cc2)cc1
Cannabinoid receptor 1 [5]
  IC50: 0.251 µM
Cannabinoid receptor 2 [1]
  inhibition: < 50%
Cannabinoid receptor 1 [2]
  Activity: < 30%
Cannabinoid receptor 2 [3]
  IC50: > 10 µM
Cannabinoid receptor 1 [6]
  IC50: 2.51 µM
Cannabinoid receptor 2 [4]
  Activity: < 10%
Cannabinoid receptor 1 [7]
  IC50: 15.8 µM

## O=C(NCCc1ccsc1)Nc1ccc(Cl)cc1
Cannabinoid receptor 2 [1]
  inhibition: < 50%
Cannabinoid receptor 1 [2]
  Activity: < 30%
Cannabinoid receptor 2 [3]
  IC50: > 10 µM
Cannabinoid receptor 2 [4]
  Activity: < 10%

## CCN(CC)c1ccc(CCNC(=O)Nc2ccc(Cl)cc2)cc1
Cannabinoid receptor 1 [5]
  IC50: 3.16 µM
Cannabinoid receptor 2 [1]
  inhibition: < 50%
Cannabinoid receptor 1 [2]
  Activity: < 30%
Cannabinoid receptor 2 [3]
  IC50: > 10 µM
Cannabinoid receptor 2 [4]
  Activity: < 10%

## O=C(NCCc1cccnc1)Nc1ccc(Cl)cc1
Cannabinoid receptor 2 [1]
  inhibition: < 50%
Cannabinoid receptor 1 [2]
  Activity: < 30%
Cannabinoid receptor 2 [3]
  IC50: > 10 µM
Cannabinoid receptor 2 [4]
  Activity: < 10%

## CN1CCN(CCNC(=O)Nc2ccc(Cl)cc2)CC1
Cannabinoid receptor 2 [1]
  inhibition: < 50%
Cannabinoid receptor 1 [2]
  Activity: < 30%
Cannabinoid receptor 2 [3]
  IC50: > 10 µM
Cannabinoid receptor 2 [4]
  Activity: < 10%

## CC(=O)NCCNC(=O)Nc1ccc(Cl)cc1
Cannabinoid receptor 1 [5]
  IC50: 1.58 µM
Cannabinoid receptor 2 [1]
  inhibition: < 50%
Cannabinoid receptor 1 [2]
  Activity: < 30%
Cannabinoid receptor 2 [3]
  IC50: > 10 µM
Cannabinoid receptor 2 [4]
  Activity: < 10%

## O=C(NCCN1CCCC1)Nc1ccc(Cl)cc1
Cannabinoid receptor 2 [1]
  inhibition: < 50%
Cannabinoid receptor 1 [2]
  Activity: < 30%
Cannabinoid receptor 2 [3]
  IC50: > 10 µM
Cannabinoid receptor 2 [4]
  Activity: < 10%

## O=C(Nc1ccc(Cl)cc1)Nc1cccc(-c2cccc(N3CCCC3)n2)c1
Cannabinoid receptor 1 [2]
  Activity: < 30%
Cannabinoid receptor 2 [3]
  IC50: > 10 µM
Cannabinoid receptor 2 [4]
  Activity: < 10%

## CCc1c(C(=O)NCCc2ccc(N3CCCCC3)cc2)[nH]c2ccc(Cl)cc12
Cannabinoid receptor 1 [5]
  IC50: 0.794 µM
Cannabinoid receptor 2 [1]
  inhibition: < 50%
Cannabinoid receptor 2 [3]
  IC50: > 10 µM
Cannabinoid receptor 1 [6]
  IC50: 0.158 µM
Cannabinoid receptor 2 [4]
  Activity: < 10%
Cannabinoid receptor 1 [7]
  IC50: 1 µM

## O=C(NCCN1CCOCC1)Nc1ccc(Cl)cc1
Cannabinoid receptor 2 [1]
  inhibition: < 50%
Cannabinoid receptor 1 [2]
  Activity: < 30%
Cannabinoid receptor 2 [3]
  IC50: > 10 µM
Cannabinoid receptor 2 [4]
  Activity: < 10%

## O=C(NCCc1ccc(N2CCCCC2)cc1)Nc1ccc(Cl)cc1
Cannabinoid receptor 1 [5]
  IC50: 0.794 µM
Cannabinoid receptor 2 [1]
  inhibition: < 50%
Cannabinoid receptor 2 [3]
  IC50: > 10 µM
Cannabinoid receptor 2 [4]
  Activity: < 10%
Cannabinoid receptor 1 [7]
  IC50: 1.26 µM

## O=C(NCC1(c2ccccc2)CC1)Nc1ccc(Cl)cc1
Cannabinoid receptor 1 [5]
  IC50: 5.01 µM
Cannabinoid receptor 2 [1]
  inhibition: < 50%
Cannabinoid receptor 1 [2]
  Activity: < 30%
Cannabinoid receptor 2 [3]
  IC50: > 10 µM
Cannabinoid receptor 2 [4]
  Activity: < 10%

## CC(C)(Cc1ccccc1)NC(=O)Nc1ccc(Cl)cc1
Cannabinoid receptor 2 [1]
  inhibition: < 50%
Cannabinoid receptor 1 [2]
  Activity: < 30%
Cannabinoid receptor 2 [3]
  IC50: > 10 µM
Cannabinoid receptor 2 [4]
  Activity: < 10%

## O=C(NCCc1ccccn1)Nc1ccc(Cl)cc1
Cannabinoid receptor 1 [5]
  IC50: 3.98 µM
Cannabinoid receptor 2 [1]
  inhibition: < 50%
Cannabinoid receptor 1 [2]
  Activity: < 30%
Cannabinoid receptor 2 [3]
  IC50: > 10 µM
Cannabinoid receptor 2 [4]
  Activity: < 10%

## O=C(NCc1ccccc1)Nc1ccc(Cl)cc1
Cannabinoid receptor 2 [1]
  inhibition: < 50%
Cannabinoid receptor 1 [2]
  Activity: < 30%
Cannabinoid receptor 2 [3]
  IC50: > 10 µM
Cannabinoid receptor 2 [4]
  Activity: < 10%

## O=C(NC[C@H]1C[C@@H]1c1ccccc1)Nc1ccc(Cl)cc1 (relative stereo)
Cannabinoid receptor 2 [1]
  inhibition: < 50%
Cannabinoid receptor 1 [2]
  Activity: < 30%
Cannabinoid receptor 2 [3]
  IC50: > 10 µM
Cannabinoid receptor 2 [4]
  Activity: < 10%

## CC(C)(CNC(=O)Nc1ccc(Cl)cc1)c1ccccc1
Cannabinoid receptor 2 [1]
  inhibition: < 50%
Cannabinoid receptor 1 [2]
  Activity: < 30%
Cannabinoid receptor 2 [3]
  IC50: > 10 µM
Cannabinoid receptor 2 [4]
  Activity: < 10%

## Cc1ccc(CCNC(=O)Nc2ccc(Cl)cc2)o1
Cannabinoid receptor 2 [1]
  inhibition: < 50%
Cannabinoid receptor 1 [2]
  Activity: < 30%
Cannabinoid receptor 2 [3]
  IC50: > 10 µM
Cannabinoid receptor 2 [4]
  Activity: < 10%

## O=C(NCCc1ccc(N2CCCC2)cc1)Nc1ccc(Cl)cc1
Cannabinoid receptor 1 [5]
  IC50: 0.794 µM
Cannabinoid receptor 2 [1]
  inhibition: < 50%
Cannabinoid receptor 1 [2]
  Activity: < 30%
Cannabinoid receptor 2 [3]
  IC50: > 10 µM
Cannabinoid receptor 2 [4]
  Activity: < 10%
Cannabinoid receptor 1 [7]
  IC50: 39.8 µM

## O=C(NCC(F)(F)c1ccccc1)Nc1ccc(Cl)cc1
Cannabinoid receptor 2 [1]
  inhibition: < 50%
Cannabinoid receptor 1 [2]
  Activity: < 30%
Cannabinoid receptor 2 [3]
  IC50: > 10 µM
Cannabinoid receptor 2 [4]
  Activity: < 10%

## O=C(NCCc1cccs1)Nc1ccc(Cl)cc1
Cannabinoid receptor 2 [1]
  inhibition: < 50%
Cannabinoid receptor 1 [2]
  Activity: < 30%
Cannabinoid receptor 2 [3]
  IC50: > 10 µM
Cannabinoid receptor 2 [4]
  Activity: < 10%

## O=C(NCCCc1ccccc1)Nc1ccc(Cl)cc1
Cannabinoid receptor 1 [5]
  IC50: 3.98 µM
Cannabinoid receptor 2 [1]
  inhibition: < 50%
Cannabinoid receptor 1 [2]
  Activity: < 30%
Cannabinoid receptor 2 [3]
  IC50: > 10 µM
Cannabinoid receptor 2 [4]
  Activity: < 10%
